The record followed here is ChEMBL document CHEMBL3813689, “Discovery of Potent Benzofuran-Derived Diapophytoene Desaturase (CrtN) Inhibitors with Enhanced Oral Bioavailability for the Treatment of Methicillin-Resistant Staphylococcus aureus (MRSA) Infections” (J Med Chem, 2016).

Usually IC50 stands for the concentration at which inhibition is half-maximal. Read a low IC50 as higher potency. In general, solubility refers to the concentration that dissolves in the medium under given conditions. The low end stands for a poorly soluble substance, the high end for a readily soluble substance. By clearance is commonly meant the volume of plasma or blood freed of the substance per unit of time. Low values mean inefficient removal, high ones efficient removal. As usually defined, the bioavailability is dose-corrected exposure relative to a reference, in per cent. A lower bioavailability goes with poor availability. By MIC80 is commonly meant an inhibitory concentration at the 80% level, which refers to growth in some studies and to a panel of isolates in others.

Active and inactive are the calls of the source. The rule behind the calls is not given here.

For one data set, the system named is Trichophyton verrucosum. Nature of the data set: Antifungal activity against Trichophyton verrucosum measured after 7 days by serial dilution method. It counts as functional. Summed up: (§1)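 Broth serial dilution MIC per NCCLS in RPMI 1640 buffered with 0.165 M MOPS; compounds in DMSO diluted in medium. Dermatophytes incubated at 28 °C, read at 7 days. MIC taken as lowest concentration giving ≥80% growth inhibition versus control (turbidity).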

Data set [1] deals with Staphylococcus aureus. The data set is described as follows: Sensitization of Staphylococcus aureus USA300 LAC to immune clearance in human whole blood assessed as bacterial survival at 1 uM measured after 24 hrs (reference value: 12.2%). It counts as functional.
In data set [2] the test system is Staphylococcus aureus. Nature of the data set: Sensitization of methicillin-resistant Staphylococcus aureus USA400 MW2 to H2O2 assessed as bacterial survival at 1 uM measured after 24 hrs (reference value: 11.7%). It is filed as functional. To be noted: MW2, 24 h.
The test system of data set [3] is Staphylococcus aureus. Nature of the data set: Inhibition of staphyloxanthin pigment formation in Staphylococcus aureus Newman after 48 hrs by spectrophotometric method. It counts as functional, organism-based. Summed up:
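Compounds as 20 mM DMSO stocks, serial 2-fold dilutions in DMSO; 40 µL added to 4 mL TSB culture, 37 °C for 48 h, in triplicate. Cells washed twice with PBS, pigment extracted with methanol, OD450 measured; IC50 from dose-response curve fit of OD data.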

A short description of data set [4]: Aqueous solubility of the compound by HPLC method. It is filed as physicochemical. Summed up:
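Calibration with standards at 50, 100, 200, 400 and 800 µg/mL in methanol (peak area vs concentration). 10 mg solid stirred in 1 mL pure water for 24 h, more added if still clear; syringe-filtered, 10 µL injected; solubility read from calibration curve.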

In data set [5] the test system is Staphylococcus aureus. Nature of the data set: Suppression in growth of Staphylococcus aureus Newman at 0.2 mM measured after overnight incubation by spectrophotometric method. It is filed as organism-based. The conditions noted are these: in vitro, 200 µM. Summed up:
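Compound from 20 mM DMSO stock diluted in TSB to final 0.2 or 0.05 mM; DMSO growth controls; paraffin overlay. Overnight cultures inoculated to final OD600 ≈ 0.05; incubated at 37 °C overnight with OD600 read every 30 min.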

In data set [6] the test system is Staphylococcus aureus. Nature of the data set: Sensitization of Staphylococcus aureus Newman to immune clearance in human whole blood assessed as bacterial survival at 1 uM measured after 24 hrs (reference value: 26.7%). It is filed as functional.
Data set [7] relates to Staphylococcus aureus. The data set is described as follows: Sensitization of methicillin-resistant Staphylococcus aureus USA400 MW2 to immune clearance in human whole blood assessed as reduction in bacterial survival at 1 uM measured after 24 hrs relative to control. It is filed as functional. Summed up:
(§2)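 Overnight cultures spun down and resuspended in sterile PBS at 1 × 10^7 CFU/mL. 40 µL mixed with 360 µL fresh whole blood from a healthy human volunteer, giving 1 × 10^6 CFU/mL. Incubated 6 h at 37 °C. Surviving CFU counted by plating dilutions on TSA.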

Data set [8] relates to Staphylococcus aureus. Nature of the data set: Sensitization of methicillin-resistant Staphylococcus aureus Mu50 to immune clearance in human whole blood assessed as reduction in bacterial survival at 1 uM measured after 24 hrs relative to control. It counts as functional. Summed up: as §2
Data set [9] has as its system Staphylococcus aureus. The data set is described as follows: Sensitization of methicillin-resistant Staphylococcus aureus USA400 MW2 to H2O2 assessed as reduction in bacterial survival at 1 uM measured after 24 hrs relative to control. It is filed as functional. The essentials:
(§3)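 Strains grown 24 h in TSB with or without inhibitor, washed twice in PBS, then diluted to 4 × 10^6 CFU per 250 µL reaction. H2O2 added to a final 1.5%. Tubes sealed and held 30 min at 37 °C. Reaction stopped with 1000 U/mL catalase. Survivors counted as CFU by serial dilution on TSA plates and compared with untreated (mock) bacteria.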

The subject of data set [10] is Staphylococcus aureus. The data set is described as follows: Sensitization of methicillin-resistant Staphylococcus aureus Mu50 to H2O2 assessed as reduction in bacterial survival at 1 uM measured after 24 hrs relative to control. It is filed as functional. Summed up:
as §3

Data set [11] has as its system Staphylococcus aureus. Nature of the data set: Antibacterial activity against Staphylococcus aureus Newman infected Balb/c mouse assessed as reduction of bacterial survival in heart at 5.2 mg, ip bid administered for 4.5 days followed by bacterial infection measured after 5 days. It counts as functional. The essentials: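 Female BALB/c mice, 6–8 weeks, dosed ip with compound in sterile water once and every 12 h for 108 h; water vehicle controls. Challenged 12 h after first dose with 1 × 10^7 CFU Newman by retro-orbital injection. Kidneys and hearts homogenised in PBS/0.1% Triton X-100 and plated on TSA for CFU. n = 13 mice; two-tailed Mann-Whitney.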

In data set [12] the test system is Staphylococcus aureus. Nature of the data set: Antibacterial activity against Staphylococcus aureus USA400 MW2 infected Balb/c mouse assessed as reduction of bacterial survival in liver at 1.3 mg, ip bid administered for 4.5 days followed by bacterial infection measured after 5 days. It counts as functional. Summed up:
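Female BALB/c mice, 6–8 weeks. Compound in sterile water ip once and every 12 h for 108 h, total 50 or 200 mg/kg; water controls. Infected 12 h after first dose with 4 × 10^7 CFU USA400 MW2 (100 µL). Killed 5 days post infection; liver or kidney CFU counted on TSA after homogenising in PBS/0.1% Triton X-100. n = 13; two-tailed Mann-Whitney.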

Data set [13] can be described thus: Total plasma clearance in Sprague-Dawley rat at 5 mg/kg, iv administered as single dose. It counts as ADME, organism-based. Summed up: (§4)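 Male SD rats, 3 per group, single iv 5 mg/kg or oral 10 mg/kg. Blood sampled 0.083 (iv only), 0.25, 0.5, 1, 2, 4, 6, 8, 24 h postdose; plasma separated at 4 °C, stored −80 °C, analysed within 1 week. Parameters from plasma concentration-time data; F from dose-normalized AUC, oral vs iv.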

A short description of data set [14]: Terminal half life in Sprague-Dawley rat at 5 mg/kg, iv administered as single dose. It is filed as ADME, organism-based. To be noted: in vivo, read-out: beta t1/2 (converted). Summed up:
as §4

A further data set has as its system Rattus norvegicus. The data set is described as follows: Dose normalized AUC (0 to infinity) in Sprague-Dawley rat at 5 mg/kg, iv administered as single dose. It is filed as ADME, organism-based. The conditions noted are these: in vivo. Summed up:
as §4

Data set [15] in a line: Oral bioavailability in Sprague-Dawley rat at 10 mg/kg administered as single dose. It counts as ADME, organism-based. To be noted: in vivo. Summed up:
as §4

Another data set has as its system Trichophyton rubrum. Nature of the data set: Antifungal activity against Trichophyton rubrum measured after 7 days by serial dilution method. It counts as functional. The essentials:
as §1

For data set [16], the target named is T1, 4,4'-diapophytoene desaturase (4,4'-diaponeurosporene-forming) (Staphylococcus aureus (strain Newman)) (UniProt O07855).
T1 sequence (whole entry): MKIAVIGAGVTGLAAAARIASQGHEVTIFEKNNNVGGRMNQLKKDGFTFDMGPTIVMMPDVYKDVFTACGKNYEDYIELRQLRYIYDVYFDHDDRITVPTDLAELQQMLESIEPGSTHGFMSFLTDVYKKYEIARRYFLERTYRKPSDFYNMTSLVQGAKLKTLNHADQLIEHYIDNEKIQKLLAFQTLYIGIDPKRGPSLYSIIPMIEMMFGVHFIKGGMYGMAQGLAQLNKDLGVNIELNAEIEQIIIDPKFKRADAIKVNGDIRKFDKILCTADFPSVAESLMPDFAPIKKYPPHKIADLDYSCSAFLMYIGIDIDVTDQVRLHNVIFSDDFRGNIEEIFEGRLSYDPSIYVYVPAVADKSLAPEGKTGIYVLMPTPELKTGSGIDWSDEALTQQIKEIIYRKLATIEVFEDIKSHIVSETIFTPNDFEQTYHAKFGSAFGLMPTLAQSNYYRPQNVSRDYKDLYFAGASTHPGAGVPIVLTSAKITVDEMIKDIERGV
To be noted: Staphylococcus aureus subsp. aureus str. Newman; 1 uM.

Regarding `CN(C/C=C/c1ccc(C(F)(F)F)cc1)Cc1cccc2ccoc12.Cl`, in the data set on Trichophyton verrucosum, the “MIC80 (lowest concentration giving ≥80% growth inhibition)” value is greater than 64 µg/mL. Further, the values for the survival at 1 µM with Staphylococcus aureus [1], in the data set on Staphylococcus aureus [2] and in the data set on Staphylococcus aureus [6] were 1.2%, 0.6% and 0.8%, respectively. Also, half-maximal inhibition in the data set with Staphylococcus aureus [3] (IC50) required 3.93 nM. Also, the concentration in solution in [4] (solubility) was 10000 µg/mL. The values for the Activity result in the data set with Staphylococcus aureus [5], with Staphylococcus aureus [11] and in the data set on Staphylococcus aureus [12] were “Non-toxic”, 1.01 deltalog10CFU and 0.71 deltalog10CFU, respectively. The “fold change (FC)” value in the data set on Staphylococcus aureus [7] was 8; in the data set on Staphylococcus aureus [8] it was 5; in the data set on Staphylococcus aureus [9], 20; in the data set with Staphylococcus aureus [10], 6. The clearance in data set [13] was 54.3 mL/min/kg. Moreover, in data set [14], the half-life is 8.23 h. Also, the AUC/dose in the data set with Rattus norvegicus is 1299.47 ng/mL.hr/(mg/kg). The same molecule returned a bioavailability in data set [15] of 42.2%. The MIC80 in the data set with Trichophyton rubrum turned out to be 16 µg/mL. Moreover, the inhibition entry in data set [16] is “Active”.
